Laboratory results taken from ChEMBL document CHEMBL4732136, “Synthesis, Tumor Specificity, and Photosensitizing Efficacy of Erlotinib-Conjugated Chlorins and Bacteriochlorins: Identification of a Highly Effective Candidate for Photodynamic Therapy of Cancer” (J Med Chem, 2021).
pIC50: −log10 of the molar value.

Key:
FaDu = assay: Photosensitizing activity in human FaDu cells assessed as reduction in cell viability pretreated with compound for 24 hrs followed by light irradiation at 1 J/cm2 and measured after 48 hrs by MTT assay; type: functional, cell-based; details: light or radiation study
Summary of the method: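 Cells seeded at 0.01–0.05 x 10⁶ cells/ml; PS added 24 h after plating, top dose 1600 nM with 2-fold serial dilutions. Plates given 0 or 1 J/cm² light. MTT added 48 h later, formazan dissolved in DMSO, absorbance at 570 nm; IC50 from curve fitting.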

[1] = Drug uptake in human FaDu clone 49 cells assessed as increase in drug retention at 1.6 uM in RPMI medium with 10% FBS followed by 48 hrs chase period by inverted fluorescence microscopic analysis
[2] = Drug uptake in human CFSE-stained HN-121 cells assessed as increase in drug retention at 1.6 uM in medium with 10% FBS followed by 48 hrs chase period by inverted fluorescence microscopic analysis; type: ADME, cell-based; details: hn-121, 48 h
UMUC3 = assay: Photosensitizing activity in human UMUC3 cells assessed as reduction in cell viability pretreated with compound for 24 hrs followed by light irradiation at 1 J/cm2 and measured after 48 hrs by MTT assay; type: functional, cell-based; details: UMUC3, light or radiation study
Summary of the method: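 Cells plated 0.01x10⁶ to 0.05x10⁶ cells/ml and allowed to adhere 24 h before photosensitizer was added, top dose 1600 nM with 2-fold serial dilutions. Plates received no light (0 J/cm²) or 1 J/cm² at 565 mW, 15 cm spot. After 48 h, MTT added for 3 h, formazan solubilized in DMSO and read at 570 nm; IC₅₀ fitted from dose-response.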

[3] = Drug uptake in human HNT1 cells at 3.2 uM incubated for 30 mins in DMEM media with 10% FBS followed by […] in compound-free medium by inverted fluorescence microscopic analysis; type: ADME, cell-based; details: hnt1, 0.5 h, in the assay text read “in serum-free medium” for “in DMEM media with 10% FBS”
Summary of the method: (§1)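 Confluent HNT1 cultures (passage 116) given 3.2 μM PS for 30 min in serum-free medium, then 5 h in serum-containing medium with PS, then 15 h chase in serum medium without PS. Fluorescence recorded at 100X with varied camera exposures and quantified digitally; pixel signal normalized to time and cell number.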

[4] = Drug uptake in tumor of SCID mouse xenografted with human UMUC3 cells at 0.47 micromol/kg, iv pretreated with compound followed by light irradiation at a dose of 135 J/cm2 and 75 mW/cm2 measured after 2 to 24 hrs by IVIS analysis; type: ADME, organism-based, Neoplasm; details: in vivo, time 2-24 hrs, dose 0.47 µmol/kg
Summary of the method: (§2)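 Female SCID mice with UMUC3 flank/shoulder tumors, 3 per group. PS in 1% Tween80/5% dextrose given iv at 0.47, 0.25 or 0.125 μmol/kg. Whole-body fluorescence imaging by IVIS at several times after injection; average radiant efficiency measured in tumor, liver and skin.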

[5] = Drug uptake in human HNT1 cells at 3.2 uM incubated for 30 mins in serum free medium followed by […] in compound-free medium by inverted fluorescence microscopic analysis; type: ADME, cell-based; details: hnt1, 0.5 h; summary of the method: as §1
[6] = Drug uptake in skin of SCID mouse xenografted with human UMUC3 cells at 0.47 micromol/kg, iv pretreated with compound followed by light irradiation at a dose of 135 J/cm2 and 75 mW/cm2 measured after 2 to 24 hrs by IVIS analysis; type: ADME, organism-based, Skin of body; details: in vivo, time 2-24 hrs, dose 0.47 µmol/kg; summary of the method: as §2
[7] = Drug uptake in liver of SCID mouse xenografted with human UMUC3 cells at 0.47 micromol/kg, iv pretreated with compound followed by light irradiation at a dose of 135 J/cm2 and 75 mW/cm2 measured after 2 to 24 hrs by IVIS analysis; type: ADME, organism-based; details: in vivo, time 2-24 hrs, dose 0.47 µmol/kg; summary of the method: as §2
[8] = Drug uptake in human HN-143 cells assessed as increase in drug retention retention at 3 uM in medium with 10% FBS incubated for 5 hrs followed by 40 hrs chase period by inverted fluorescence microscopic analysis; type: ADME, cell-based; details: hn-143, 5 h
Summary of the method: (§3)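 Five-day co-cultures of HN-143 tumor epithelial cells and HN-166 tumor fibroblasts, both primary head & neck tumor cultures grown on collagen-1 under selective media. PS in 10% FBS medium for 5 h, then 40 h chase without PS. Phase-contrast and fluorescence images taken at 100X with 500 ms exposure; signal normalized to recording time and cell number.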

[9] = Drug uptake in human HN-166 cells assessed as increase in drug retention retention at 3 uM in medium with 10% FBS incubated for 5 hrs followed by 40 hrs chase period by inverted fluorescence microscopic analysis; type: ADME, cell-based; details: hn-166, 5 h; summary of the method: as §3

Row | Drug uptake [1] | Drug uptake [2] | SMILES | pIC50 (FaDu) | pIC50 (UMUC3) | also measured
1 | Not Active | Not Active | C=Cc1c(C)c2cc3nc(c(CC(=O)OC)c4[nH]c(cc5nc(cc1[nH]2)C(C)=C5CC)c(C)c4C(=O)NCCNC(=O)COCC(=O)NCCCOCCOCCOCCCNC(=O)Cc1cccc(I)c1)[C@@H](CCC(=O)OC)[C@@H]3C | 7.72 | 7.58 | 
2 | Not Active | Not Active | CCCCCCOC(C)c1c(C)c2cc3nc(c(CC(=O)OC)c4[nH]c(cc5nc(cc1[nH]2)C(C)=C5CC)c(C)c4C(=O)NCc1cccc(I)c1)[C@@H](CCC(=O)OC)[C@@H]3C (some centres undefined) |  |  | 
3 | Not Active | Not Active | C=Cc1c(C)/c2[nH]/c1=C\C1=NC(=C\C3=C(C)C4C(=O)N(Cc5cccc(C#Cc6cccc(Nc7ncnc8cc(OCCOC)c(OCCOC)cc78)c6)c5)C(=O)/C(=C5N=C(\C=2)[C@@H](C)[C@@H]/5CCC(=O)OC)C4N3)/C(CC)=C1C (some centres undefined) |  |  | 
4 | Not Active | Not Active | CCC1=C(C)c2cc3[nH]c(c(C)c3CC)c(-c3ccc(C(=O)NCc4ccc(I)cc4)cc3)c3nc(c4c5[nH]c(cc1n2)c(C)c5C(=O)C4)[C@@H](CCC(=O)OC)[C@@H]3C | 5.90 | 6.71 | 
5 | Not Active | Not Active | CCCCCCOC(C)c1c(C)c2cc3nc(c4c5[nH]c(cc6nc(cc1[nH]2)C(C)=C6CC)c(C)c5C(=O)C4)[C@@H](CCC(=O)NC(CCC(=O)NCc1cccc(C#Cc2cccc(Nc4ncnc5cc(OCCOC)c(OCCOC)cc45)c2)c1)(CCC(=O)NCc1cccc(C#Cc2cccc(Nc4ncnc5cc(OCCOC)c(OCCOC)cc45)c2)c1)CCC(=O)NCc1cccc(C#Cc2cccc(Nc4ncnc5cc(OCCOC)c(OCCOC)cc45)c2)c1)[C@@H]3C (some centres undefined) |  |  | 
6 | Not Active | Not Active | C=Cc1c(C)c2cc3nc(c(CC(=O)OC)c4[nH]c(cc5nc(cc1[nH]2)C(C)=C5CC)c(C)c4C(=O)NCCNC(=O)COCC(=O)NCCCOCCOCCOCCCNC(=O)Cc1cccc(C#Cc2cccc(Nc4ncnc5cc(OCCOC)c(OCCOC)cc45)c2)c1)[C@@H](CCC(=O)OC)[C@@H]3C | 7.05 | 7.23 | 
7 | Not Active | Not Active | CCCCCCOC(C)c1c(C)c2cc3nc(c(CC(=O)OC)c4[nH]c(cc5nc(cc1[nH]2)C(C)=C5CC)c(C)c4C(=O)NCc1cccc(C#Cc2cccc(Nc4ncnc5cc(OCCOC)c(OCCOC)cc45)c2)c1)[C@@H](CCC(=O)OC)[C@@H]3C (some centres undefined) |  | 8.46 | Drug uptake [8]: Active; Drug uptake [9]: Active
8 | Not Active | Not Active | CCC1=C(C)c2cc3[nH]c(c(C)c3CC)c(-c3ccc(C(=O)NCc4ccc(C#Cc5cccc(Nc6ncnc7cc(OCCOC)c(OCCOC)cc67)c5)cc4)cc3)c3nc(c4c5[nH]c(cc1n2)c(C)c5C(=O)C4)[C@@H](CCC(=O)OC)[C@@H]3C | < 5.00 |  | 
9 | Active | Active | CCCCCCOC(C)c1c(C)c2cc3nc(c4c5[nH]c(cc6nc(cc1[nH]2)C(C)=C6CC)c(C)c5C(=O)C4)[C@@H](CCC(=O)NCc1cccc(C#Cc2cccc(Nc4ncnc5cc(OCCOC)c(OCCOC)cc45)c2)c1)[C@@H]3C (some centres undefined) |  | 7.36 | Drug uptake [8]: Active; Drug uptake [9]: Active

More lines, now with the values behind:

Row | SMILES | Drug uptake [1] | Drug uptake [2] | pIC50 (FaDu) | pIC50 (UMUC3) | also measured
10 | CCC1=C(C)c2cc3[nH]c(cc4nc(c5c6[nH]c(cc1n2)c(C)c6C(=O)C5)[C@@H](CCC(=O)O)[C@@H]4C)c(C)c3C(C)OCc1cccc(C#Cc2cccc(Nc3ncnc4cc(OCCOC)c(OCCOC)cc34)c2)c1 (some centres undefined) |  |  | 7.50 | 7.26 | Drug uptake [3]: Active; Drug uptake [4]: Not Active; Drug uptake [5]: Active
11 | CCC1=C(C)c2cc3[nH]c(cc4nc(c5c6[nH]c(cc1n2)c(C)c6C(=O)C5)[C@@H](CCC(=O)O)[C@@H]4C)c(C)c3C(C)OCc1ccc(C#Cc2cccc(Nc3ncnc4cc(OCCOC)c(OCCOC)cc34)c2)cc1 (some centres undefined) | Active | Active | 7.22 | 7.46 | 
12 | CCCCCCOC(C)c1c(C)c2cc3nc(c4c5[nH]c(cc6nc(cc1[nH]2)C(C)=C6CC)c(C)c5C(=O)C4)[C@@H](CCC(=O)NCc1cccc(I)c1)[C@@H]3C (some centres undefined) |  |  | 6.28 | 6.73 | 
13 | CCC1c2cc3[nH]c4c(c5nc(cc6[nH]c(cc(n2)C1C)c(C(C)OCc1cccc(C#Cc2cccc(Nc7ncnc8cc(OCCOC)c(OCCOC)cc78)c2)c1)c6C)[C@@H](C)[C@@H]5CCC(=O)OC)CC(=O)c4c3C (some centres undefined) | Not Active | Not Active |  | 7.77 | 
14 | CCC1c2cc3[nH]c4c(c5nc(cc6[nH]c(cc(n2)C1C)c(C(C)OCc1cccc(C#Cc2cccc(Nc7ncnc8cc(OCCOC)c(OCCOC)cc78)c2)c1)c6C)[C@@H](C)[C@@H]5CCC(=O)O)CC(=O)c4c3C (some centres undefined) | Not Active | Not Active |  | 8.05 | 
15 | CCC1=C(C)c2cc3[nH]c(cc4nc(c5c6[nH]c(cc1n2)c(C)c6C(=O)C5)[C@@H](CCC(=O)OC)[C@@H]4C)c(C)c3COCc1cccc(C#Cc2cccc(Nc3ncnc4cc(OCCOC)c(OCCOC)cc34)c2)c1 | Not Active | Not Active | 7.63 | 7.12 | Drug uptake [6]: Active; Drug uptake [4]: Not Active; Drug uptake [7]: Active
16 | C=Cc1c(C)c2cc3nc(c(CC(=O)OC)c4[nH]c(cc5nc(cc1[nH]2)C(C)=C5CC)c(C)c4C(=O)NCc1cccc(C#Cc2cccc(Nc4ncnc5cc(OCCOC)c(OCCOC)cc45)c2)c1)[C@@H](CCC(=O)OC)[C@@H]3C |  |  | 7.48 | 7.40 | 
17 | CCCCCCOC(C)c1c(C)c2cc3nc(c(CC(=O)OC)c4[nH]c(cc5nc(cc1[nH]2)C(C)=C5CC)c(C)c4C(=O)NCCCOCCOCCOCCCNC(=O)Cc1cccc(C#Cc2cccc(Nc4ncnc5cc(OCCOC)c(OCCOC)cc45)c2)c1)[C@@H](CCC(=O)OC)[C@@H]3C (some centres undefined) | Active | Active | 7.67 | 8.12 | Drug uptake [8]: Active; Drug uptake [9]: Active
18 | C=Cc1c(C)c2cc3nc(c(CC(=O)NCc4cccc(C#Cc5cccc(Nc6ncnc7cc(OCCOC)c(OCCOC)cc67)c5)c4)c4[nH]c(cc5nc(cc1[nH]2)C(C)=C5CC)c(C)c4C(=O)OC)[C@@H](CCC(=O)OC)[C@@H]3C |  |  | 6.78 | 7.35 | 
19 | C=Cc1c(C)c2cc3nc(c(CC(=O)OC)c4[nH]c(cc5nc(cc1[nH]2)C(C)=C5CC)c(C)c4C(=O)NCc1cccc(I)c1)[C@@H](CCC(=O)OC)[C@@H]3C |  |  | 7.86 | 7.55 | 
20 | CCCCCCOC(C)c1c(C)c2cc3nc(c(CC(=O)OC)c4[nH]c(cc5nc(cc1[nH]2)C(C)=C5CC)c(C)c4C(=O)NCCCOCCOCCOCCCNC(=O)Cc1cccc(I)c1)[C@@H](CCC(=O)OC)[C@@H]3C (some centres undefined) |  |  | 7.81 | 8.17 | 
